Test results: ChEMBL document CHEMBL1142995, “Probing the pharmacophore of ginkgolides as glycine receptor antagonists” (J Med Chem, 2007)
pIC50: −log10 of the molar value.

Legend:
Assay type in all cases: cell-based
[1] = target: T1, Glycine receptor subunit alpha-1 (Homo sapiens, UniProt P23415); assay: Activity at human alpha-1GlyR expressed in HEK293 cells by FMP assay
T1 sequence (P23415 whole entry): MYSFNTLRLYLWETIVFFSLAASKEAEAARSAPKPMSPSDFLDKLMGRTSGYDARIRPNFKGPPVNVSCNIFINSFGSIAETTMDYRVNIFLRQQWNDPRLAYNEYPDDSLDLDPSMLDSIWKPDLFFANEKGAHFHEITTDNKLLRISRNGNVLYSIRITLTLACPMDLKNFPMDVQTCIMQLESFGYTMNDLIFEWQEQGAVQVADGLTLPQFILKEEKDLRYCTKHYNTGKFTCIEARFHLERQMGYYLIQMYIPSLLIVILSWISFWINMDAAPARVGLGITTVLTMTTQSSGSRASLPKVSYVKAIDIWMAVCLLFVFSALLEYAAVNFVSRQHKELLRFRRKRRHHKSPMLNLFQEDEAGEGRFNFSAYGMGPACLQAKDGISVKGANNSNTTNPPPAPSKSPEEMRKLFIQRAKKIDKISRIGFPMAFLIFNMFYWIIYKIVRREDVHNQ
Procedure, shortened: (§1)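 Stable HEK293 lines (α1: G418; α1β: G418 + hygromycin B; α2: hygromycin B) plated on poly-D-lysine 16-24 h. Loaded with FMP dye in HBSS/20 mM HEPES pH 7.4, antagonist present, 30 min at 37 °C. Fluorescence ex 530/em 560 nm read up to 1 min after glycine: 200 µM (α1, α1β) or 500 µM (α2). Duplicates, ≥3 experiments; IC50 from maximal responses.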

[2] = target: T2, Glycine receptor subunit alpha-2 (Homo sapiens, UniProt P23416); assay: Activity at human alpha-2GlyR expressed in HEK293 cells by FMP assay; procedure, shortened: as §1
T2 sequence (P23416 whole entry): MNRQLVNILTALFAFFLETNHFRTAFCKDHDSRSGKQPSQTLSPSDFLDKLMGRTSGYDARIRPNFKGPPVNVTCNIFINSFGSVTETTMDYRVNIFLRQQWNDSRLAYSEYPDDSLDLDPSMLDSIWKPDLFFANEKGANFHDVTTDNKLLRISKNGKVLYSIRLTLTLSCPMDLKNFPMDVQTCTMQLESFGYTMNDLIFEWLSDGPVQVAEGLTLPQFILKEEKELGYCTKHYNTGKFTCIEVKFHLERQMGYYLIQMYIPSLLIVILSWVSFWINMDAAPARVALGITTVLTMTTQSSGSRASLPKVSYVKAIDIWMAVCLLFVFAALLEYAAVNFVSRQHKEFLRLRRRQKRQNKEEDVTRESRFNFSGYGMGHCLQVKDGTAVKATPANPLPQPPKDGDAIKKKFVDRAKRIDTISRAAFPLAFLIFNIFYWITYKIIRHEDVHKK

[3] = target: T1, Glycine receptor subunit alpha-1; assay: Activity at human alpha-1-beta-GlyR expressed in HEK293 cells by FMP assay; procedure, shortened: as §1

With `COC(=O)/C(C)=C1\CC[C@@]23C4C[C@@H](C(C)(C)C)C25C(OC(=O)[C@@H]5O)O[C@]13C(=O)O4` (some centres undefined) the pIC50 [1] was < 4.00, the pIC50 [2] was < 4.00 and the pIC50 [3] was < 4.00.

With `COC(=O)[C@H](OC)C12C(OC)O[C@@]34C(=O)OC(C[C@H]1C(C)(C)C)[C@]23C[C@@H]1OC(=O)[C@@H](C)[C@@]14O` (some centres undefined) the pIC50 [1] was < 4.00, the pIC50 [2] was < 4.00 and the pIC50 [3] was < 4.00.

In the case of `C[C@@H]1CO[C@@H]2C[C@@]34C5C[C@@H](C(C)(C)C)C36C(OC(=O)[C@@H]6O)O[C@]4(C(=O)O5)[C@@]12O` (some centres undefined), the pIC50 [1] was < 4.00, the pIC50 [2] was < 4.00 and the pIC50 [3] was < 4.00.

With `C[C@@H]1C(=O)O[C@H]2[C@H](O)[C@]34C5OC(=O)[C@@]3(OC3OC(=O)[C@H](O)C34[C@H](C(C)(C)C)[C@@H]5OC(=O)Cc3ccccc3)[C@@]12O` (some centres undefined) the pIC50 [1] was < 4.00, the pIC50 [2] was < 4.00 and the pIC50 [3] was < 4.00.

With `COC(=O)C(C)[C@H]1CC[C@@]23C4C[C@@H](C(C)(C)C)C25C(OC(=O)[C@@H]5O)O[C@]13C(=O)O4` (some centres undefined) the pIC50 [1] was < 4.00, the pIC50 [2] was < 4.00 and the pIC50 [3] was < 4.00.

Molecule `C[C@@H]1C(=O)O[C@H]2[C@H](O)[C@]34[C@@H]5C(=O)O[C@@]3(O[C@@H]3OC(=O)[C@H](O)[C@@]34[C@H](C(C)(C)C)[C@@H]5Cl)[C@@]12O` has a pIC50 [1] of 5.12, a pIC50 [2] of 4.89 and a pIC50 [3] of 5.49.

`C[C@@H]1C(=O)O[C@H]2[C@H](O)[C@]34[C@@H]5C(=O)O[C@@]3(O[C@@H]3OC(=O)[C@H](O)[C@@]34[C@H](C(C)(C)C)[C@@H]5F)[C@@]12O` showed a pIC50 [1] of 5.14, a pIC50 [2] of 5.34 and a pIC50 [3] of 5.49.

In the case of `C[C@@H]1CO[C@H]2C[C@@]34C5C[C@@H](C(C)(C)C)C36C(OC[C@@H]6O)O[C@]4(CO5)[C@@]12O` (some centres undefined), the pIC50 [1] was < 4.00, the pIC50 [2] was < 4.00 and the pIC50 [3] was < 4.00.

`CCN[C@@H]1C2OC(=O)[C@]34OC5OC(=O)[C@H](O)C5([C@@H]1C(C)(C)C)[C@@]23[C@@H](O)[C@@H]1OC(=O)[C@@H](C)[C@@]14O` (some centres undefined) was tested, and the pIC50 [1] was < 4.00, the pIC50 [2] was < 4.00 and the pIC50 [3] was < 4.00.

Molecule `C[C@@H]1C(=O)OC2[C@@H]3OCO[C@H]4C(=O)OC5OC6(C(=O)OC7C[C@@H](C(C)(C)C)C54[C@]736)[C@]21O` (some centres undefined) has a pIC50 [1] of 4.92, a pIC50 [2] of 4.92 and a pIC50 [3] of 5.05.

With `CO[C@H]1C(=O)O[C@H]2O[C@@]34OC(=O)[C@@H]5[C@H](O)[C@@H](C(C)(C)C)[C@@]21[C@@]53[C@@H](O)[C@@H]1OC(=O)[C@@H](C)[C@@]14O` the pIC50 [1] was 5.01, the pIC50 [2] was 5.11 and the pIC50 [3] was 5.28.

For `C[C@@H]1C(=O)O[C@H]2[C@H](O)[C@@]34C5OC(=O)[C@@]3(OC3OC(=O)[C@H](O)C34[C@H](C(C)(C)C)[C@H]5OS(=O)(=O)C(F)(F)F)[C@@]12O` (some centres undefined), the pIC50 [1] was < 4.00, the pIC50 [2] was < 4.00 and the pIC50 [3] was < 4.00.

With `CN[C@@H]1C2OC(=O)[C@]34OC5OC(=O)[C@H](O)C5([C@@H]1C(C)(C)C)[C@@]23[C@@H](O)[C@@H]1OC(=O)[C@@H](C)[C@@]14O` (some centres undefined) the pIC50 [1] was < 4.00, the pIC50 [2] was < 4.00 and the pIC50 [3] was < 4.00.

`CC1=C2C(=C[C@]34C5OC(=O)[C@@]23OC2OC(=O)[C@H](O)C24[C@H](C(C)(C)C)[C@H]5O)OC1=O` (some centres undefined) was tested, and the pIC50 [1] was < 4.00, the pIC50 [2] was < 4.00 and the pIC50 [3] was < 4.00.

For `CC(=O)O[C@H]1C(=O)OC2O[C@@]34C(=O)OC5C[C@@H](C(C)(C)C)C21[C@@]53C[C@@H]1OC(=O)[C@@H](C)[C@@]14O` (some centres undefined) [10-ACETOXY-GINKGOLIDE B], the pIC50 [1] was < 4.00, the pIC50 [2] was < 4.00 and the pIC50 [3] was < 4.00.

With `C[C@@H]1C(=O)O[C@H]2C[C@]34C5OC(=O)[C@]3(OC(O)C4[C@H](C(C)(C)C)[C@H]5O)[C@]21O` (some centres undefined) the pIC50 [1] was < 4.00, the pIC50 [2] was < 4.00 and the pIC50 [3] was < 4.00.

`CC(C)(C)[C@@H]1CC2OC(=O)C34OC5OC(=O)[C@H](O)C51[C@@]23CC1OC(=O)[C@](C)(O)[C@@]14O` (some centres undefined) was tested, and the pIC50 [1] was < 4.00, the pIC50 [2] was < 4.00 and the pIC50 [3] was < 4.00.

`C[C@@H]1C(=O)O[C@H]2C[C@@]34C5C[C@@H](C(C)(C)C)C36C(=O)C(=O)OC6O[C@]4(C(=O)O5)[C@]21O` (some centres undefined) was tested, and the pIC50 [1] was < 4.00, the pIC50 [2] was < 4.00 and the pIC50 [3] was < 4.00.
